A short description of assay [1]: Antioxidant activity assessed as ABTS free radical scavenging activity after 3 mins by spectrophotometry. Format: functional. Put shortly: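 ABTS (2 mM stock in PBS, pH 7.4) reacted with 70 mM K2S2O8, left in dark at room temperature 15-16 h, then diluted with PBS to absorbance 0.70 ± 0.03 at 734 nm. Sample in DMSO (0.1 mL, range of concentrations) mixed with 1.9 mL radical solution; absorbance read at ambient temperature after 3 min, PBS blank. Scavenging % vs sample-free control; triplicate means; IC50 = concentration scavenging 50%.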

The test system of assay [2] is Radical scavenging activity. The experiment in a line: Antioxidant activity assessed as DPPH free radical scavenging activity after 30 mins by spectrophotometry. Type of assay: functional. Put shortly:
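Sample in DMSO (0.1 mL, range of concentrations) added to 1.9 mL of 0.004% (w/v) DPPH radical in ethanol; incubated at 37 °C, absorbance read at 517 nm after 30 min. Scavenging % = (A control − A test)/A control × 100, control lacking sample. Triplicate, means used; IC50 taken as concentration scavenging 50% of radicals.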
On the technique in general: The DPPH test is a chemical assay of radical scavenging.

By IC50 is commonly meant the concentration that inhibits the measured activity by half. On to `COc1ccc(C2COc3cccc4c3N2CCC4)cc1` (stereo not given), for which the IC50 came to 26.7 µM in assay [1] and 64.5 µM in assay [2].

On to `c1csc(C2COc3cccc4c3N2CCC4)c1` (stereo not given), for which the IC50 in assay [1] came out at 20.2 µM; in assay [2], 56.3 µM.

With `Nc1ccc(C2COc3cccc4c3N2CCC4)cc1` (stereo not given), the IC50 in assay [1] came to 10 µM; in assay [2], 45 µM.

Turning to `COc1cccc(C2COc3cccc4c3N2CCC4)c1` (stereo not given), the IC50 in assay [1] was found to be 9.3 µM; in assay [2], 44.6 µM.

Regarding `COc1ccc(C2COc3cccc4c3N2CCC4)cc1OC` (stereo not given), the IC50 in assay [1] stood at 28.4 µM; in assay [2], 75.5 µM.

For `c1cc2c3c(c1)OCC(c1cccc4ccccc14)N3CCC2` (stereo not given), the figures for the IC50 in assay [1] and in assay [2] were 52.4 µM and 75.2 µM, respectively.

Take `Cc1cc(C(C)(C)C)c(O)c(C(C)(C)C)c1` [BUTYLATED HYDROXYTOLUENE]: the IC50 in assay [1] was 32.1 µM; in assay [2] it was 63.1 µM.

Consider `c1ccc(C2COc3cccc4c3N2CCC4)cc1` (stereo not given), for which the IC50 in assay [1] was found to be 38.3 µM; in assay [2], 78.8 µM.

In the case of `CC1Oc2cccc3c2N(CCC3)C1c1ccccc1` (stereo not given), the IC50 in assay [1] was 62.4 µM; in assay [2], 95.4 µM.

As to `COc1ccccc1C1COc2cccc3c2N1CCC3` (stereo not given), the IC50 in assay [1] is 15.3 µM; in assay [2] it was 45.4 µM.

Consider `c1cc2c3c(c1)OCC(c1ccc4ccccc4c1)N3CCC2` (stereo not given), for which the IC50 worked out at 62.2 µM in assay [1] and 98.3 µM in assay [2].

For `c1cc2c3c(c1)OCC(c1ccc4c(c1)OCO4)N3CCC2` (stereo not given), the IC50 in assay [1] came out at 42.5 µM; in assay [2], 78.3 µM.

Consider `Nc1cccc(C2COc3cccc4c3N2CCC4)c1` (stereo not given), for which the concentration for half-maximal inhibition (IC50) in assay [1] was found to be 17.8 µM; in assay [2] it was 52.3 µM.

In the case of `O=C1O[C@H]([C@@H](O)CO)C(O)=C1O` [ASCORBIC ACID], the results for the IC50 in assay [1] and in assay [2] were 18.3 µM and 49.7 µM, respectively.

As to `Cc1ccc(C2COc3cccc4c3N2CCC4)cc1` (stereo not given), the values for the IC50 in assay [1] and in assay [2] were 48.4 µM and 98.4 µM, respectively.

Values taken from ChEMBL document CHEMBL3085713, “Facile preparation of tetrahydro-5H-pyrido[1,2,3-de]-1,4-benzoxazines via reductive cyclization of 2-(8-quinolinyloxy)ethanones and their antioxidant activity” (Bioorg Med Chem Lett, 2013).
